For assay [1], the species on record is Homo sapiens. Briefly: Inhibition of glycogen phosphorylase at 625 uM.
For assay [2], the target named is T1, Glycogen phosphorylase, liver form (Homo sapiens) (UniProt P06737).
T1 sequence (whole entry): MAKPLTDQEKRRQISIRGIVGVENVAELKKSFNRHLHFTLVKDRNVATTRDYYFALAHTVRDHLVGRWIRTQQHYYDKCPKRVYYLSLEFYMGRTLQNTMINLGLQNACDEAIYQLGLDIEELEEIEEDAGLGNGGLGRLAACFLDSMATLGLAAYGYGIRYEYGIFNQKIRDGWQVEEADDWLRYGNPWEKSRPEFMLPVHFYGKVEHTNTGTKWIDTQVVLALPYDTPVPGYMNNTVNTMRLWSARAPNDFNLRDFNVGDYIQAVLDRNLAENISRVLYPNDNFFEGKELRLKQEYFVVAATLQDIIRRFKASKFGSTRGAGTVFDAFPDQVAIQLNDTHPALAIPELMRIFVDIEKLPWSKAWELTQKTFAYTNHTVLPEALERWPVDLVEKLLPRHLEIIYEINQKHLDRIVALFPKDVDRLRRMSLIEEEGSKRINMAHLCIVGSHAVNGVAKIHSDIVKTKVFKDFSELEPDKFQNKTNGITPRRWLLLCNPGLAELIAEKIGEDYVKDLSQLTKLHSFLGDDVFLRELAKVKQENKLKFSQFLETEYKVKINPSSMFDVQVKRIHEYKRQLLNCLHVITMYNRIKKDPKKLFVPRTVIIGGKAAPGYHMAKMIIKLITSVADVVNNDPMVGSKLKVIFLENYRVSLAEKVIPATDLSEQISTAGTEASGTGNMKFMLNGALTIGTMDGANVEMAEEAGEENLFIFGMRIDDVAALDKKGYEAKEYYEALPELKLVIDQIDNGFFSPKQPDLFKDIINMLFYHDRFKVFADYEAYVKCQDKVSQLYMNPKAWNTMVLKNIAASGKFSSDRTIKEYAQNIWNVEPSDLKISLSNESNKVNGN
Briefly: Inhibition of liver glycogen phosphorylase B at 625 uM.

The species entered for assay [3] is Homo sapiens. Briefly: Inhibition of glycogen phosphorylase A at 625 uM.
Assay [4] in a line: Inhibition of glycogen phosphorylase. Also on record: species or system Homo sapiens. The method, boiled down: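 Activity measured in the glycogen-synthesis direction at 30 °C with 1% glycogen, with or without glucose-1-phosphate substrate. Buffer was 50 mM triethanolamine/HCl pH 6.8 with 100 mM KCl, 1 mM dithiothreitol and 1 mM EDTA. Muscle or liver phosphorylase a was run without AMP. Phosphorylase b was run with AMP: 1 mM for muscle, 2 mM for liver. Kinetic analysis followed the authors' earlier protocol.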

With `O=C1N=C(O)S/C1=C\c1ccc(OCC2COc3ccccc3O2)cc1` (configuration not stated), the inhibition (in the assay filed under Homo sapiens [1]; in assay [2]; in the assay filed under Homo sapiens [3]) was 20% throughout.
Regarding `O=C1NC(=O)C(Cc2ccc(OCC3COc4ccccc4O3)cc2)S1` (configuration not stated), the inhibition (in the assay filed under Homo sapiens [1]; in assay [2]; in the assay filed under Homo sapiens [3]) was 20% throughout.
With `O=C1NC(=O)C(Cc2ccc(OCC3COc4cc5c(cc4O3)OCO5)cc2)S1` (configuration not stated), in assay [4], inhibition was half-maximal at 7 mM (IC50).

As usually defined, the inhibition is the relative decrease from the control value, in per cent. The IC50 is the concentration that inhibits the measured activity by half. Lower therefore signals greater potency in that assay.
